# ChEMBL document CHEMBL1123797, “Antianaphylactic benzophenones and related compounds” (1987)
# Experiments:
# Type in all cases: functional
# [1] = species on record: Cavia porcellus; assay: Inhibition of slow reacting substance of anaphylaxis (SRS-A) release from sensitized guinea pig chopped lung upon antigen challenge at 10 ug/mL
# Summary of the method: (§1)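 Guinea pigs sensitized to ovalbumin; lungs taken 3 weeks later, perfused with Tyrode, chopped into 0.5-mm cubes. 100-mg aliquots in Tyrode were preincubated 5 min at 37 °C, then compound or Tyrode and ovalbumin (5 mg in 0.1 mL) were added. Incubation was 15 min at 37 °C with rocking, and supernatant was bioassayed. Unchallenged control gave spontaneous release. Values are % inhibition, mean of ≥4 samples; Student's t-test.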
# [2] = species on record: Cavia porcellus; assay: Inhibition of histamine release from sensitized guinea pig chopped lung upon antigen challenge at 10 ug/mL.; summary of the method: as §1
# [3] = system: Cavia porcellus; assay: Time of dosing of compound before antigen challenge in conscious sensitized guinea pig at 50 mg/kg po dose; settings: dose 50 mg/kg
# Summary of the method: (§2)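 Modified Herxheimer test in conscious sensitized guinea pigs, 4-5 per group. Compound was given orally at 25, 50 or 100 mg/kg 2 or 4 h before antigen challenge. Some groups also received mepyramine 0.5 mg/kg sc 0.5 h before challenge. D = mean collapse time of treated/untreated controls; M+D = mean collapse time of compound+mepyramine/mepyramine-dosed controls.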
# [4] = system: Cavia porcellus; assay: Mean collapse time after pretreatment with compound and mepyramine divided by mean collapse time of mepyramine-dosed control animals at 50 mg/kg po dose; summary of the method: as §2
# [5] = system: Cavia porcellus; assay: Mean collapse time after pretreatment with compound divided by mean collapse time of untreated control animals at 50 mg/kg po dose; summary of the method: as §2
# [6] = species on record: Homo sapiens; assay: Inhibition of Slow reacting substance of anaphylaxis (SRS-A) mediator release form passively sensitized human lung upon antigen challenge at 1 ug/mL dose
# Summary of the method: (§3)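 Healthy human lung from carcinoma surgery was chopped into 0.5-mm cubes and passively sensitized 18 h at 18 °C with atopic serum from cocksfoot-pollen-allergic patients. Tissue was preincubated 5 min with compound, challenged with pollen extract (0.1 mL, 1000 noon units) and incubated as for guinea pig lung. Supernatant was bioassayed on guinea pig ileum, with mepyramine-treated (0.4 μg/mL) ileum for SRS-A. Values are % inhibition of mediator release.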
# [7] = species on record: Homo sapiens; assay: Inhibition of Slow reacting substance of anaphylaxis (SRS-A) mediator release form passively sensitized human lung upon antigen challenge at 10 ug/mL dose; summary of the method: as §3
# [8] = species on record: Homo sapiens; assay: Inhibition of Histamine mediator release form passively sensitized human lung upon antigen challenge at 1 ug/mL dose; summary of the method: as §3
# [9] = species on record: Homo sapiens; assay: Inhibition of Histamine mediator release form passively sensitized human lung upon antigen challenge at 10 ug/mL dose; summary of the method: as §3
SMILES,Inhibition [1] [%],Inhibition [2] [%],further results
CCc1ccc(OC)c(C(=O)c2ccccn2)c1,0,–,–
CCc1ccc([S+](C)[O-])c(C(=O)c2ccc(F)cc2)c1 (stereo unspecified),42,9,–
CCc1ccc(OC(C)=O)c(C(=O)c2ccc(Cl)cc2)c1,28,–,–
O=C(c1ccc(Cl)cc1)c1ccccc1O,0,–,–
CCc1ccc(SC)c(C(O)c2ccc(Cl)cc2)c1 (stereo unspecified),11,–,–
CCc1ccc(O)c(C(=O)c2ccccc2)c1,22,–,Time [3]: 2 h; Activity [4]: 1.2; Activity [5]: 2.5
CCc1ccc(O)c(C(=O)c2cccc(C#N)c2)c1,21,–,–
CCc1cccc(C(=O)c2ccccc2)c1O,37,92,–
CCc1ccc(OC)c(C(=O)c2ccncc2)c1,0,–,–
CCCc1ccc(O)c(/C(=N/O)c2ccc(Cl)cc2)c1,8,–,–
CCc1ccc(/C(=N/O)c2ccc(F)cc2)c(O)c1,33,46,–
CCc1ccc([S+](C)[O-])c(C(=O)c2ccc(Cl)cc2)c1 (stereo unspecified),36,1,–
Cc1ccc(O)c(C(=O)c2ccccc2)c1,39,78,–
CCc1ccc(SC)c(C(=O)c2ccccc2)c1,52,19,–
CCc1ccc(OC)c(C(=O)c2cc[n+]([O-])cc2)c1,0,–,–
Cc1cccc(/C(=N/O)c2ccccc2)c1O,0,–,Inhibition [6]: 39%; Inhibition [7]: 62%; Inhibition [8]: 8%; Inhibition [9]: 15%
CCc1ccc(S(C)(=O)=O)c(C(=O)c2ccccc2)c1,35,13,–
CCCc1cccc(C(=O)c2ccccc2)c1O,0,–,–
CCc1cc([S+]([O-])c2ccc(C)cc2)c(O)cc1Cl (stereo unspecified),5,–,–
CCc1ccc(O)c([S+]([O-])c2ccccc2)c1 (stereo unspecified),36,36,–
CCc1ccc(/C(=N/O)c2ccc(Cl)cc2)c(O)c1,0,–,–
Cc1ccc(/C(=N/O)c2ccc(Cl)cc2)c(O)c1,0,–,–

SMILES,Inhibition [1] [%],Inhibition [2] [%],further results
CCc1ccc(O)c(Cc2ccc(Cl)cc2)c1,39,17,–
CCc1ccc(S(C)(=O)=O)c(C(=O)c2ccc(F)cc2)c1,27,–,–
CCc1ccc(O)c(C(=O)c2ccco2)c1,32,0,–
CCc1ccc(O)c(C(=O)c2ccc(C)cc2)c1,76,53,–
CCc1ccc(Cc2ccc(F)cc2)c(O)c1,34,33,–
CCc1ccc([S+](C)[O-])c(C(=O)c2ccc(C)cc2)c1 (stereo unspecified),40,3,Inhibition [6]: 75%; Inhibition [7]: 100%; Inhibition [8]: 0%; Inhibition [9]: 0%
CCc1ccc(O)c(C(=O)c2ccccn2)c1,30,5,–
CCc1ccc(OC(=O)c2ccccc2)c(C(=O)c2ccc(Cl)cc2)c1,71,32,–
C=C(c1ccccc1)c1cc(CC)ccc1O,24,–,–
CCc1ccc(O)c(Cc2ccc(C)cc2)c1,0,–,–
CCc1ccc(O)c(C(=O)c2cccn2C)c1,0,–,Time [3]: 2 h; Activity [4]: 2.3; Activity [5]: 1.2
CCc1ccc(O)c(C(O)c2ccc([N+](=O)[O-])cc2)c1 (stereo unspecified),33,0,–
CCc1ccc(O)c(C(=O)c2ccc([N+](=O)[O-])cc2)c1,5,–,–
CCc1ccc(SC)c(C(=O)c2ccc(F)cc2)c1,31,14,–
CCCc1cccc(C(=O)c2ccc(Cl)cc2)c1O,0,–,–
CCc1ccc(OC)c(C(OC)c2ccc(Cl)cc2)c1 (stereo unspecified),32,22,–
CCc1ccc(O)c(C(=O)c2ccc(F)cc2)c1,1,–,–
CCc1ccc(C(=O)c2ccc(F)cc2)c(OC(C)=O)c1,9,–,–
Cc1ccc(O)c(/C(=N\O)c2ccc(Cl)cc2)c1,32,25,–
CCc1ccc(O)c(Sc2ccc(Cl)cc2)c1,31,31,–
CCCCc1ccc(O)c(C(=O)c2ccc(Cl)cc2)c1,0,–,–
CCc1ccc(O)c(Cc2ccccc2)c1,36,0,Activity [4]: 1.6; Activity [5]: 3
